DAGLB inhibitor = DAGLB lipase inhibitors, primary screen, biochemical, fluorescence, HTS. HEK293T DAGLB membrane lysate, EnzChek fluorogenic substrate. inhibition, % at 5.17 µM. 0.059% of 340,000 active. AID 504411, 2011; in the data active = inhibition above about 34%;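 note: 0% = enzyme with vehicle and 100% = wells lacking enzyme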
GPR7 antag = GPR7 receptor antagonists, primary screen, cell-based, fluorescence, single concentration; Neuropeptides B/W receptor type 1 (Homo sapiens), P48145; GPR7-expressing cells, fluorescence antagonist assay; inhibition, % at 4.4 µM; 1.1% of 290,000 active; in the data active = inhibition above about 16%, passing the limit was not always enough;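 note: cells stimulated with the agonist NPW; 0% = agonist with vehicle and 100% = vehicle without agonist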
Target sequence (P48145 whole entry, looked up): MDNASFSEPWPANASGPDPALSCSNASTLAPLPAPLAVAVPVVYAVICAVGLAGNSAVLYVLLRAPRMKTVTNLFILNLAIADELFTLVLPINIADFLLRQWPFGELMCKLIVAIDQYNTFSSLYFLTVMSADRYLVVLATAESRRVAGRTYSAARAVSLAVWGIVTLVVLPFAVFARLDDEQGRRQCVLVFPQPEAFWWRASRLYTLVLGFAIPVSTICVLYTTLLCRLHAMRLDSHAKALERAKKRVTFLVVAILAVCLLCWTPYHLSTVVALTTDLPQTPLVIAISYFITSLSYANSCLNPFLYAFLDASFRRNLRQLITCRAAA
TAAR1 agonist = human TAAR1 agonists, primary screen, Fluo-8 calcium fluorescence, CHO RD-HGA16 cells | Trace amine-associated receptor 1 (Homo sapiens), Q96RJ0 | vehicle wells 0%, saturating PEA agonist 100% | activation, % at 3 µM | 0.99% of 360,000 active;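 active = activation above the mean activation of all test compounds in the run plus 3 SD, cut at about 38% in these data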
Target sequence (Q96RJ0 whole entry, looked up): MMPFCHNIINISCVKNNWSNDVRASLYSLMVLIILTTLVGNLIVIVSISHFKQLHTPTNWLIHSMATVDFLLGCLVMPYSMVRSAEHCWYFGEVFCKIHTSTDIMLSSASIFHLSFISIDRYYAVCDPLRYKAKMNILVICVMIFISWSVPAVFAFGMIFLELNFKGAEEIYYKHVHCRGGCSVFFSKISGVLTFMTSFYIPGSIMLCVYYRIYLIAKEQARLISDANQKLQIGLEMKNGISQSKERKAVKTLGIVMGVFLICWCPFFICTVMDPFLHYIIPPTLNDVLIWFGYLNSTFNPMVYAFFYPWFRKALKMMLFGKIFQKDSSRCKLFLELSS
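Test system: RD-HGA16 (CHO) cells co-expressing Gα16 and hTAAR1 | Doses: Single dose, 3 µM | Schedule: 17-24 h seeding, 75 min 37 °C dye, 30 min RT | Evaluation: % activation from peak over basal fluorescence ratio, DMSO-to-PEA scaled | Technique: Kinetic Fluo-8 calcium fluorescence | Benchmarks: Low control DMSO, high control PEA (EC100)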
MPTP inh = mitochondrial permeability transition pore inhibitors, primary screen, biochemical, isolated mouse mitochondria, absorbance | inhibition, % at 10 µM | Ca2+ swelling absorbance, 30 min | AID 602449, 2012 | 1.4% of 360,000 active;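 active = inhibition of 50% or more, scaled per plate between neutral and stimulator controls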;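 note: 0% = DMSO wells given calcium and 100% = 1 mM EGTA wells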
TAAR1 antag = human TAAR1 antagonists, primary screen, Fluo-8 calcium fluorescence, CHO RD-HGA16 cells; antagonist; Trace amine-associated receptor 1 (Homo sapiens), Q96RJ0; 1.5% of 360,000 active; inhibition, % at 3 µM; AID 624466, 2012;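 active = inhibition above a per-plate cutoff, the mean inhibition of test compounds on that plate plus 3 SD, cut at about 49% in these data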;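 note: 0% = DMSO plus EC80 beta-PEA response and 100% = DMSO alone without agonist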
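Test system – hTAAR1-expressing CHO RD-HGA16 cells, Gα16-coupled · Also added – β-PEA at EC80 concentration, post-compound challenge · Compound – 3 µM, single point · Incubation – dye loading 75 min at 37 °C, then 30 min room temperature · Measured by – Fluo-8 intracellular calcium dye fluorescence, real-time kinetic reads · Benchmarks – vehicle and agonist controls · Replicates – singlicate, one well per test compound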
MPTP counter = fluorescence retest of MPTP screen hits in isolated mitochondria, single concentration | shares compounds with MPTP inh | AID 624504, 2012 | inhibition, % at 10 µM | membrane potential, Rhodamine 123 fluorescence | 78% of 5,000 active; in the data active = inhibition above about 22%;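 note: 0% = DMSO vehicle and 100% = positive control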
MPTP swell DR = mitochondrial permeability transition pore inhibitors, dose response, biochemical, absorbance, uHTS hits. shares compounds with MPTP inh. isolated mitochondria swelling. IC50, µM. 58% of 780 active. AID 651561, 2012; in the data active = IC50 below about 20 µM
MPTP cs DR = fluorescent counter-screen in isolated mitochondria, dose response, counter-screen for MPTP inhibitor project, biochemical, fluorescence, uHTS hits. 49% of 780 active. AID 651564, 2012. IC50, µM. shares compounds with MPTP inh. isolated mitochondria counterscreen, fluorescence read-out; in the data active = IC50 below about 80 µM
* = called active by the depositor; i = inactive; · = not tested or not shown. Compounds with a hit are over-represented: about 4% of the library has one in this group of screens.

SMILES | DAGLB inhibitor | GPR7 antag | TAAR1 agonist | MPTP inh | TAAR1 antag | MPTP counter | others
N#Cc1ccc(CSc2nnc(NC(=O)C3CC(=O)N(c4ccc5c(c4)OCCO5)C3)s2)cc1 (stereo unspecified) | 3 | -4 | · | -1 | · | ·
Cc1cccc(N2CCN(C3C(=O)Nc4ccccc4-n4nnnc43)CC2)c1C (stereo unspecified) | · | · | 23 | 0 | 13 | ·
C/C(Cl)=C\Cn1c(NCCc2ccccc2)nc2c1c(=O)n(C)c(=O)n2C | 0 | -1 | 4 | 54* | -31 | 83*
OC(COc1ccc(OCC(O)CN2CCN(Cc3ccccc3)CC2)cc1)CN1CCN(Cc2ccccc2)CC1 (stereo unspecified) | · | · | 4 | 54* | -20 | -2 | MPTP swell DR=12*;MPTP cs DR=30*
COc1ccc(Cl)cc1NC(=O)c1ccco1 | -6 | -12 | 4 | 80* | 3 | 1 | MPTP swell DR=i;MPTP cs DR=>80
CC(=O)c1c(C)[nH]c(C(=O)OCc2ccccc2)c1C | -1 | -8 | 9 | 7 | 10 | ·
CCN(CC)S(=O)(=O)c1cccc(NC(=O)CNc2cccc(S(=O)(=O)N3CCCC3)c2)c1 | 3 | 11 | 6 | 90* | 8 | 101*
COc1cc(/C=N/Nc2snc(SC)c2C#N)cc(OC)c1OC | -4 | -13 | 6 | 73* | -5 | 75*
O=C(COc1ccc(Cl)cc1)Nc1ccc(C(=O)NCc2cccnc2)cc1 | 1 | 10 | · | 28 | · | ·
S=C(NCc1cccs1)Nc1cccc(Cl)c1 | -4 | 19 | · | 91* | · | 98*
Cc1ccc(CN2C(=O)[C@H]3Cc4c([nH]c5ccccc45)C(C)(C)N3C2=O)cc1 | 1 | · | 13 | 2 | 42 | ·
Cc1ccc(-c2csc3nc(-c4ccncc4)[nH]c(=O)c23)cc1 | 0 | -13 | 4 | 98* | -5 | 19 | MPTP swell DR=3*;MPTP cs DR=<2.5*
COC(=O)c1ccc(C(C(=O)NCc2ccccc2)N(Cc2cccs2)C(=O)c2cnccn2)cc1 (stereo unspecified) | 2 | -4 | 16 | 1 | 35 | ·
COc1ccccc1Cc1c(-c2ccc(Cl)cc2)nc2ccc(C)cn12 | · | · | -1 | · | -7 | ·
Cc1ccc(S(=O)(=O)CCC(=O)Nc2cccc([N+](=O)[O-])c2)cc1 | -1 | -13 | 0 | 3 | -20 | ·
Cc1cc(C)c(C)c(S(=O)(=O)N2CCN(c3ncnc4ccccc34)CC2)c1C | 0 | · | 3 | 76* | 19 | 104*
CC(C)C[C@H](NC(=O)c1ccc(Cl)c(Cl)c1)C(=O)N1CCC[C@H]1C(=O)NCc1ccccc1 | · | · | 1 | · | -20 | ·
CS(=O)(=O)N1CCCCC1c1cc(C(=O)Nc2cccc3c2CCCC3)no1 (stereo unspecified) | · | · | 2 | 0 | -8 | ·
CC1CCC(C(C)C)C(OCC(O)CN2CCN(Cc3ccccc3)CC2)C1 (stereo unspecified) | -5 | 4 | 29 | 86* | -16 | -1 | MPTP swell DR=i;MPTP cs DR=40*
COC(=O)c1ccc(NC(=O)Nc2ccc(F)c(Cl)c2)cc1 | -3 | 16 | 20 | 91* | 41 | 83*
Cc1ccc2c(c1)c1c3n2CCN(C(=O)CN2CCN(C)CC2)C3CCC1 (stereo unspecified) | 0 | 9 | -2 | 75* | 5 | -8 | MPTP swell DR=20*;MPTP cs DR=>80
CSc1ccc(CNC(=O)C2(C)CCCN(C(C)=O)C2)cc1 (stereo unspecified) | · | · | 1 | 0 | -13 | ·
Cc1ccccc1OCc1nc2c3c(ncn2n1)-c1ccccc1CC31CCCC1 | -4 | -15 | 1 | 69* | 2 | 1 | MPTP swell DR=13*;MPTP cs DR=>80
CCN(C[C@H]1N[C@@](Cc2ccccc2)(C(=O)OC)[C@H]2C(=O)N(Cc3ccccc3)C(=O)[C@@H]12)C(=O)Nc1ccc(Cl)cc1 | -1 | · | 11 | 63* | 5 | 100*
Cc1ccc(NC(=O)COC(=O)C2(c3ccc(Cl)cc3)CCCC2)cc1 | -29 | -9 | 10 | 78* | 58* | 82*
SMILES | DAGLB inhibitor | GPR7 antag | TAAR1 agonist | MPTP inh | TAAR1 antag | MPTP counter | others
O=C(Nc1ccc(Cl)c(Cl)c1)Nc1nc(-c2ccccc2)cs1 | 3 | -5 | 13 | 74* | 18 | 73*
C=CCC1(CC=C)CCCN1C(=O)c1cc(COc2ccc(C)nc2)on1 | 0 | 9 | 0 | 99* | 22 | 90*
Fc1ccc(CN2CCN3CCCC3C2C2CCCCC2)cc1F (stereo unspecified) | -3 | 8 | 21 | 56* | -2 | -12 | MPTP swell DR=16*;MPTP cs DR=>80
Cc1ccc(NC(=O)NCC2CC2(Cl)Cl)cc1 (stereo unspecified) | -3 | 11 | 1 | 0 | 2 | ·
Cc1ccc(-n2[nH]c(C)c(/C=N/Nc3ccc([N+](=O)[O-])cc3[N+](=O)[O-])c2=O)cc1 | 12 | 4 | 2 | 112* | 17 | 69*
O=C(N/N=C/c1cc(Br)ccc1O)c1ccncc1 | 3 | -6 | 4 | 4 | 10 | ·
Oc1ccc2ccccc2c1CN1CCN(C/C=C/c2ccccc2)CC1 | -3 | -7 | 4 | 3 | -7 | ·
CCOCCCNc1ncnc2c1[nH]c1ccccc12 | 2 | 23 | 1 | -1 | 15 | ·
O=S(=O)(NCCNc1ncc(C(F)(F)F)cc1Cl)C(F)(F)F | 2 | -7 | 11 | 81* | 19 | 94*
O=C1c2ccc(Oc3ccc([N+](=O)[O-])cc3)cc2C(=O)N1c1ccncc1 | 1 | -4 | 3 | 87* | -5 | 79*
COc1ccc(CNC(=O)[C@H](C)[C@@H]2C[C@@]2(C)[C@@H](NC(=O)OCc2ccccc2)c2ccccc2)cc1OC | · | -5 | 18 | · | 28 | ·
O=C(Nc1ccc(Cl)c(Cl)c1)C1=Cc2ccccc2OC1 | -5 | -14 | 9 | 89* | 60* | 92*
CCN(CC)c1ccc(/C=N/N(c2ccccc2)c2ccccc2)c(O)c1 | -6 | -8 | 6 | 97* | -3 | 54*
CCCCOCCCNc1ncnc2c1[nH]c1ccccc12 | 3 | 16 | 10 | 92* | 31 | 93*
COC(=O)[C@]12C[C@H](CC(=O)NCc3ccc(OC)c(OC)c3)C(=O)N(Cc3ccccc3)C1=C[C@H](C1CCCC1)O[C@@H]2C | · | · | -1 | · | -24 | ·
